Test results: publication PMC3901358 (Journal of immunology (Baltimore, Md. : 1950), 2010)

How the values were obtained:
[1] = system: Serum NY-ESO-1– and LAGE-1b–specific Abs; assay: ELISA of patient sera on plates coated with peptide or protein; assay type: binding, human; details: among the 16 patients with NY-ESO-1^+/LAGE-1^+ tumors
Procedure, shortened: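 Plates coated overnight at 4°C with recombinant NY-ESO-1 protein or 18-aa overlapping LAGE-1b peptides (P132–P210), 1 µg/ml in 15 mM Na₂CO₃/30 mM NaHCO₃ pH 9.6 with 0.02% NaN₃. Blocked overnight at 4°C with PBS/2% BSA. Patient sera (NY-ESO-1⁺/LAGE-1⁺ or negative tumors) in PBS/2% BSA, 4-fold dilution series, 2 h RT. Goat anti-human IgG-AP 1 h RT. Phosphatase substrate 25 min RT, read immediately.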

[2] = system: CD4^+ T cells from PBLs of melanoma patients; assay: In vitro sensitization of PBLs with peptide and intracellular cytokine staining; assay type: cell-based, human; details: for patients with peptide-specific spontaneous CD4^+ T cells: 16 patients with stage IV LAGE-1^+/NY-ESO-1^+ melanoma, ICS after 10–12 d IVS; for Th1/Th2 Spontaneous Response Test by ICS, response type / Number of IFN-γ–producing CD4^+ T cells / number of IL-5–producing CD4^+ T cells: PBLs, 10–12 d IVS with the peptide, ICS; for Number of IFN-γ–producing CD4^+ T cells / number of IL-5–producing CD4^+ T cells: background subtracted
[3] = system: LAGE-1–specific CD4^+ T cell clones; assay: IFN-γ ELISPOT, CD4+ T cell clones with peptide-pulsed L.DR cells; assay type: cell-based, human; details: 48-h IFN-γ ELISPOT
[4] = irrelevant control peptide (1 µg/ml), all healthy donors and patients, 6 h ICS

In the case of “LAGE-1b188–210: overlapping synthetic peptide, LAGE-1b positions 188–210 (PEGAQGDGCRGVAFNVMFSAPHI; LAGE-1b; UniProt O75638 188-210, looked up, fragment)”, the “number of patients with high titers of LAGE-1b Abs recognizing the peptide” value [1] is reported as 4.

With “LAGE-1b118–135: 18-aa overlapping synthetic peptide, LAGE-1b positions 118–135; immunodominant epitope (RPGAVLKDFTVSGNLLFM; LAGE-1b; UniProt O75638 118-135, looked up, fragment)” the “patients with peptide-specific spontaneous CD4^+ T cells” value [2] was 9 out of 16.

In the case of “LAGE-1_104–121: 18-aa overlapping synthetic peptide, LAGE-1 positions 104–121; immunodominant epitope (LVRRILSRDAAPLPRPGA; UniProt O75638 104-121, looked up, fragment)”, the “patients with peptide-specific spontaneous CD4^+ T cells” value [2] is reported as 10 out of 16, the “Th1/Th2 Spontaneous Response Test by ICS, response type” value (shortened to “Th1/Th2 Spontaneous Response Test”) ([2]; patient MP1) is reported as “Th1/Th2 (213, 79)” and the “Number of IFN-γ–producing CD4^+ T cells” value ([2]; patient MP1) is reported as 213 per 10^5 CD4^+ T cells. For the same substance, the “number of IL-5–producing CD4^+ T cells” value ([2]; patient MP1) was 79 per 10^5 CD4^+ T cells, the “Th1/Th2 Spontaneous Response Test” value ([2]; patient MP2) was “Th2 (0, 110)” and the “Number of IFN-γ–producing CD4^+ T cells” value ([2]; patient MP2) was 0 per 10^5 CD4^+ T cells. The “number of IL-5–producing CD4^+ T cells” value ([2]; patient MP2) was 110 per 10^5 CD4^+ T cells, the “Th1/Th2 Spontaneous Response Test” value ([2]; patient MP3) was “Th1 (130, 0)” and the “Number of IFN-γ–producing CD4^+ T cells” value ([2]; patient MP3) was 130 per 10^5 CD4^+ T cells. The “number of IL-5–producing CD4^+ T cells” value ([2]; patient MP3) was 0 per 10^5 CD4^+ T cells, the “Th1/Th2 Spontaneous Response Test” value ([2]; patient MP5) was “Th1/Th2 (505, 80)” and the “Number of IFN-γ–producing CD4^+ T cells” value ([2]; patient MP5) was 505 per 10^5 CD4^+ T cells. For the same substance, the “number of IL-5–producing CD4^+ T cells” value ([2]; patient MP5) was 80 per 10^5 CD4^+ T cells, the “Th1/Th2 Spontaneous Response Test” value ([2]; patient MP6) was “Th1/Th2 (351, 185)” and the “Number of IFN-γ–producing CD4^+ T cells” value ([2]; patient MP6) was 351 per 10^5 CD4^+ T cells. The “number of IL-5–producing CD4^+ T cells” value ([2]; patient MP6) was 185 per 10^5 CD4^+ T cells, the “Th1/Th2 Spontaneous Response Test” value ([2]; patient MP7) was “Th2 (0, 543)” and the “Number of IFN-γ–producing CD4^+ T cells” value ([2]; patient MP7) was 0 per 10^5 CD4^+ T cells. The “number of IL-5–producing CD4^+ T cells” value ([2]; patient MP7) was 543 per 10^5 CD4^+ T cells, the “Th1/Th2 Spontaneous Response Test” value ([2]; patient MP8) was “Th1/Th2 (341, 221)” and the “Number of IFN-γ–producing CD4^+ T cells” value ([2]; patient MP8) was 341 per 10^5 CD4^+ T cells. For the same substance, the “number of IL-5–producing CD4^+ T cells” value ([2]; patient MP8) was 221 per 10^5 CD4^+ T cells, the “Th1/Th2 Spontaneous Response Test” value ([2]; patient MP9) was “Th1/Th2 (205, 65)” and the “Number of IFN-γ–producing CD4^+ T cells” value ([2]; patient MP9) was 205 per 10^5 CD4^+ T cells. For the same substance, the “number of IL-5–producing CD4^+ T cells” value ([2]; patient MP9) was 65 per 10^5 CD4^+ T cells, the “Th1/Th2 Spontaneous Response Test” value ([2]; patient MP12) was “Th1 (270, 0)” and the “Number of IFN-γ–producing CD4^+ T cells” value ([2]; patient MP12) was 270 per 10^5 CD4^+ T cells. For the same substance, the “number of IL-5–producing CD4^+ T cells” value ([2]; patient MP12) was 0 per 10^5 CD4^+ T cells, the “Th1/Th2 Spontaneous Response Test” value ([2]; patient MP14) was “Th1 (400, 0)” and the “Number of IFN-γ–producing CD4^+ T cells” value ([2]; patient MP14) was 400 per 10^5 CD4^+ T cells. For the same substance, the “number of IL-5–producing CD4^+ T cells” value ([2]; patient MP14) was 0 per 10^5 CD4^+ T cells.

For “LAGE-1b167–184: 18-aa overlapping synthetic peptide, LAGE-1b positions 167–184 (DLRTPKHKVSEQRPGTPG; LAGE-1b; UniProt O75638 167-184, looked up, fragment)”, the “number of patients with high titers of LAGE-1b Abs recognizing the peptide” value [1] was 4.

“HIVpol711–725: irrelevant HIV-derived control peptide in ICS [reference compound]” was tested, and the “mean value of IFN-γ–producing CD4^+ T cells” value [2, 4] was 25 per 10^5 CD4^+ T cells and the “mean value of IL-5–producing CD4^+ T cells” value [2, 4] was 22 per 10^5 CD4^+ T cells.

With “LAGE-1_97–114: 18-aa overlapping synthetic peptide, LAGE-1 positions 97–114; immunodominant epitope (SSPMEAELVRRILSRDAA; UniProt O75638 97-114, looked up, fragment)” the “patients with peptide-specific spontaneous CD4^+ T cells” value [2] was 7 out of 16, the “Th1/Th2 Spontaneous Response Test” value ([2]; patient MP2) was “Th2 (0, 100)” and the “Number of IFN-γ–producing CD4^+ T cells” value ([2]; patient MP2) was 0 per 10^5 CD4^+ T cells. The “number of IL-5–producing CD4^+ T cells” value ([2]; patient MP2) was 100 per 10^5 CD4^+ T cells, the “Th1/Th2 Spontaneous Response Test” value ([2]; patient MP4) was “Th1 (101, 18)” and the “Number of IFN-γ–producing CD4^+ T cells” value ([2]; patient MP4) was 101 per 10^5 CD4^+ T cells. For the same substance, the “number of IL-5–producing CD4^+ T cells” value ([2]; patient MP4) was 18 per 10^5 CD4^+ T cells, the “Th1/Th2 Spontaneous Response Test” value ([2]; patient MP6) was “Th1 (110, 20)” and the “Number of IFN-γ–producing CD4^+ T cells” value ([2]; patient MP6) was 110 per 10^5 CD4^+ T cells. For the same substance, the “number of IL-5–producing CD4^+ T cells” value ([2]; patient MP6) was 20 per 10^5 CD4^+ T cells, the “Th1/Th2 Spontaneous Response Test” value ([2]; patient MP7) was “Th2 (0, 435)” and the “Number of IFN-γ–producing CD4^+ T cells” value ([2]; patient MP7) was 0 per 10^5 CD4^+ T cells. The “number of IL-5–producing CD4^+ T cells” value ([2]; patient MP7) was 435 per 10^5 CD4^+ T cells, the “Th1/Th2 Spontaneous Response Test” value ([2]; patient MP9) was “Th1/Th2 (83, 193)” and the “Number of IFN-γ–producing CD4^+ T cells” value ([2]; patient MP9) was 83 per 10^5 CD4^+ T cells. For the same substance, the “number of IL-5–producing CD4^+ T cells” value ([2]; patient MP9) was 193 per 10^5 CD4^+ T cells, the “Th1/Th2 Spontaneous Response Test” value ([2]; patient MP15) was “Th1/Th2 (60, 530)” and the “Number of IFN-γ–producing CD4^+ T cells” value ([2]; patient MP15) was 60 per 10^5 CD4^+ T cells. For the same substance, the “number of IL-5–producing CD4^+ T cells” value ([2]; patient MP15) was 530 per 10^5 CD4^+ T cells, the “Th1/Th2 Spontaneous Response Test” value ([2]; patient MP16) was “Th1 (170, 0)” and the “Number of IFN-γ–producing CD4^+ T cells” value ([2]; patient MP16) was 170 per 10^5 CD4^+ T cells. The “number of IL-5–producing CD4^+ T cells” value ([2]; patient MP16) was 0 per 10^5 CD4^+ T cells.

For “NY-ESO-1_104–121: NY-ESO-1 peptide overlapping the LAGE-1_104–121 sequence, control (LARRSLAQDAPPLPVPGV; UniProt P78358 104-121, looked up, fragment)”, the “recognition of peptide by LAGE-1_104–121–specific CD4^+ T cell clone 116/12” value [3] was “did not recognize”.
